Assay results as given in the RNAGym collection of RNA variant scans (doi:10.1038/s41586-018-0170-7).

B1: tRNA (parent)
chain: GUUCCGUUGGCGUAAUGGUAACGCGUCUCCCUCCUAAGGAGAAGACUGCGGGUUCGAGUCCCGUACGGAACG

Variants of: B1
Test: yeast fitness, log relative to wild type (ln ratio); higher = fitter; tRNA-Arg(CCU), competitive growth, 37 C, 1 M NaCl
Method in brief: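 A combinatorial tRNA-Arg(CCU) variant library was carried on a HIS3 centromeric plasmid in BY4742 lacking the chromosomal gene, from two independent transformations. Pools grew 4 generations in SC-HIS at 30 °C, then ~6.5 generations (~26.5 h) in SC-HIS 1M NaCl at 37 °C, with three outputs per input. Variants were counted by 125 bp paired-end Illumina sequencing. Fitness is ln of each genotype's generations (OD-scaled log2 output/input frequency, inverse-variance weighted across replicates) over the wild-type's.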

| Variant | yeast fitness (ln) |
| --- | --- |
| U2G G6U A69G A70U C71U | -0.26 |
| G1A U2C G6U C66U A70G | -0.302 |
| G6A C27U A69G A70G | -0.12 |
| G6A A43C C46U C66U A69G | -0.0394 |
| U2G A43C C46U C66U A69G A70G C71U | -0.244 |
| U2C G6U C71U | -0.0615 |
| U2G G6U A69G | -0.176 |
| G1A U2G G6A C27U A43C C66U A70U | -0.236 |
| G1A G6A C46U A69G A70G C71U | -0.129 |
| U2G G6A C46U A69G | -0.183 |
| U2G C46U C66U A70G C71U | -0.115 |
| G1A U2G C66U A69G A70U | -0.197 |
| U2C G6A A43C C66U C71U | -0.115 |
| G1A U2C C46U C66A A70U C71U | -0.0833 |
| U2C G6A C27U C46U C66U A69G A70G | -0.0335 |
| U2G G6A C27U C46U C66A A69G A70U | -0.134 |
| G1A U2G C27U C66U A69G A70G C71U | -0.416 |
| A43C C46U C66A A69G A70U C71U | -0.341 |
| U2C G6U A43C A69G A70U | -0.152 |
| C46U A69G A70U C71U | -0.138 |
| G1A U2C G6A C27U A43C | -0.0863 |

| Variant | yeast fitness (ln) |
| --- | --- |
| G6U C46U | -0.0183 |
| C27U C46U A70U C71U | -0.205 |
| G1A U2G G6A C27U A43C A69G C71U | -0.673 |
| G6U A69G A70U | -0.145 |
| U2G G6U A43C A70U | -0.151 |
| U2C G6U C27U A43C C66A C71U | -0.176 |
| G1A G6U C46U A69G A70G C71U | -0.216 |
| U2C G6U C46U C66A A69G A70U C71U | -0.185 |
| U2G G6A C27U C46U A70U | -0.106 |
| G6U C27U C66U A69G A70U C71U | -0.416 |
| C46U C66U A70G C71U | -0.0752 |
| G1A U2C G6U C27U A43C C66U A69G A70U C71U | -0.42 |
| U2C G6U C27U A43C C46U C66A A69G A70U | -0.101 |
| U2G G6A C27U C46U C66U A70U C71U | -0.158 |
| G6U A43C C71U | -0.253 |
| G1A G6U A43C A70G | -0.21 |
| C27U A43C | -0.0182 |
| G6U C66A | 0.000896 |
| G1A U2G G6A A43C A69G A70U C71U | -0.411 |
| U2C G6U C66A A69G A70U C71U | -0.487 |
| U2C C27U A70U | -0.0757 |

| Variant | yeast fitness (ln) |
| --- | --- |
| U2C C27U A43C C66A A70G | -0.0848 |
| U2C C27U A43C C66A A70U | -0.145 |
| C27U C46U A69G C71U | -0.0597 |
| U2G G6A A43C C46U C66U A70U | -0.000672 |
| G1A U2G G6A A43C C46U C66A A70U C71U | -0.282 |
| G1A U2C G6U C27U A70U | -0.134 |
| G6U A43C A69G A70G | -0.371 |
| U2C G6A C27U A43C C46U C66U A70G | -0.0221 |
| U2C C27U A43C C46U C66U A69G A70G C71U | -0.216 |
| U2G G6A C27U C46U C66A A70G C71U | -0.221 |
| G1A U2C G6A C27U A70U | -0.0756 |
| G1A U2G G6U C27U A43C C46U A69G A70G C71U | -0.446 |
| G6A C27U C46U C66U A70U C71U | -0.237 |
| G1A A70G C71U | -0.0244 |
| G1A U2C G6U C27U C46U C66U A70G C71U | -0.169 |
| G1A G6A C27U C46U C66U A70U | -0.198 |
| G1A U2G C46U C71U | -0.25 |
| G1A U2G C66A A70G C71U | -0.191 |
| G1A U2G C46U C66A A69G A70U | -0.0906 |
| G6U C46U A69G | -0.397 |
| G1A G6A C46U C66U A70U C71U | -0.0831 |

| Variant | yeast fitness (ln) |
| --- | --- |
| G1A G6A C27U A43C C66U C71U | -0.505 |
| U2C A43C C66A A69G A70G C71U | -0.168 |
| G1A G6U A43C C46U C66A A69G A70G C71U | -0.393 |
| U2G G6U C27U A43C C46U A69G | -0.199 |
| C27U A43C C46U C66A A70G C71U | -0.101 |
| G1A G6A C27U A43C C66U A69G A70G | -0.383 |
| U2C G6U C27U A43C C46U A69G A70U | -0.126 |
| G6U C27U C66U A69G C71U | -0.377 |
| G1A U2G G6A A43C C46U C66U C71U | -0.177 |
| U2C A43C C46U C71U | -0.193 |
| U2G C27U A43C C46U C66U A69G A70G | -0.275 |
| U2C C46U C66U | -0.171 |
| U2G G6U A43C C66A A70G C71U | -0.265 |
| U2C G6U C27U C46U A69G A70G C71U | -0.244 |
| G1A U2C A43C A69G A70U C71U | -0.29 |
| U2C G6U C27U C46U C66U A69G C71U | -0.397 |
| U2C C46U C66A A69G A70G | -0.0391 |
| U2G C27U C66U A70G | -0.147 |
| G6U C27U C66A A70G C71U | -0.294 |
| G1A A43C C46U C66U A69G A70G | -0.222 |
| G1A U2G C27U A43C C66A A69G C71U | -0.297 |
